Source: PubChem BioAssay (several laboratories)
Hits are enriched below; roughly 1.2% of the tested compounds scored in any of these assays.
CRFR2-BP ag: CRF-BP/CRF-R2 complex agonism; 0.46% of 350,000 active; HEK293 CRF-R2/CRF-BP, calcium dye fluorescence (FLIPR); percent of saturating CRF peptide response; activation, % at 13.2 µM; AID 588473;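 active = activation of at least 50%, plus an integration ratio under a set limit after plate pattern correction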;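 also: plate controls were neutral control wells without compound for no effect and CRF at EC100 for full effect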
TRPML3 ag: activates the human TRPML3 channel. HEK293 TRPML3-YFP, Fluo-8 calcium fluorescence; 100% = the carbachol control signal. activation, % at 3 µM. 0.29% of 220,000 active. AID 1448;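 active = activation above its plate's cutoff, the mean activation of the plate's test wells plus 3 SD, cut at about 12% in these data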;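 also: 0% = DMSO only wells and 100% = carbachol wells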
Target sequence (Q8TDD5 whole entry, looked up): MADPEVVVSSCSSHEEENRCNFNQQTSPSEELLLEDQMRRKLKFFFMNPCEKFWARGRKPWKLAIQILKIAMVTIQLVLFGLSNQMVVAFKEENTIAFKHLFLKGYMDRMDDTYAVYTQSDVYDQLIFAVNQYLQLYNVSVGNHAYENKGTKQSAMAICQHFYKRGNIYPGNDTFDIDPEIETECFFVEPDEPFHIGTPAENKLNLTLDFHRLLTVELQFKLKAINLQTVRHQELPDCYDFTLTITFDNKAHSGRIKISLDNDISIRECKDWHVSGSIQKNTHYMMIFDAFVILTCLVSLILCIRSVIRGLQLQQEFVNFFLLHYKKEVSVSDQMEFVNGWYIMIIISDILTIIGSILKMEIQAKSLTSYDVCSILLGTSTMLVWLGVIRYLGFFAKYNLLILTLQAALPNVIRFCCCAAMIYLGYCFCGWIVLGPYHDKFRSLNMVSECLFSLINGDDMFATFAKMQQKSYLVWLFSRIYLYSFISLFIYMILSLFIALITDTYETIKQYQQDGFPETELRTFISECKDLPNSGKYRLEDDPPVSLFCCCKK
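Material: HEK293 cells stably carrying human TRPML3-YFP; compound dosing: single dose, 3 µM final nominal compound, 0.3% DMSO final; incubation: 1-h 37 °C dye load, 5-s basal, 120-s post-compound reads; technique: Fluo-8 intracellular calcium fluorescence, excitation 470-495 nm, emission 515-575 nm; read-out basis: percent activation from peak-to-basal fluorescence ratio, scaled between DMSO and carbachol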
CRFBP-R2 block: antagonists of CRF-binding protein/CRF-R2 receptor complex | HEK293 CRF-R2/CRF-BP, CRF-induced calcium fluorescence | inhibition, % at 11.8 µM | 0.59% of 350,000 active;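 active = inhibition of the ligand-induced calcium signal above about 50% at the single tested concentration, limit read from the data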
TRPN1 ag: agonists of zebrafish TRPN1 channel. activation, % at 3 µM. 0.18% of 220,000 active. HEK293 zebrafish TRPN1-YFP, Fluo-8 calcium fluorescence; 100% = response to 87 µM carbachol;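 active = activation above its plate's cutoff, the mean activation of test wells on that plate plus 3 SD, cut at about 19% in these data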;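 also: 0% = DMSO alone and 100% = 87 µM carbachol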
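Assay system: Zebrafish TRPN1-YFP in HEK293 cells | Incubation: Dye loading 1 h at 37 °C, then 30 min room temperature | Measured by: Kinetic Fluo-8 fluorescence, ex 470-495, em 515-575 nm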
TRPN1 ag 2: activates zebrafish TRPN1, counter-screen for TRPML3 agonists; HEK293 zebrafish TRPN1-YFP, Fluo-8 calcium fluorescence; scaled: carbachol wells 100%, DMSO wells 0%; activation, % at 3 µM; shares compounds with TRPML3 ag; 10% of 310 active;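 active = mean activation over replicates above a set limit taken from the earlier TRPN1 channel primary screen, cut at about 19% in these data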;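 also: 100% = carbachol and 0% = 0.3% DMSO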
TRPML3 ag conf: confirmation of human TRPML3 channel agonists. HEK293 TRPML3-YFP, Fluo-8 calcium fluorescence; 100% set by carbachol, 0% by DMSO. shares compounds with TRPML3 ag. activation, % at 3 µM. AID 1526. 80% of 310 active;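 active = activation above a set limit derived from the earlier primary screen, cut at about 12% in these data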
Active calls of the source: *.

What do the screens show for `Cc1cc(NC(=O)c2sc3ccccc3c2O)no1`?
CRFR2-BP ag: -0.1; CRFBP-R2 block: 5.3

What do the screens show for `Cc1ccc(S(=O)(=O)N(C)c2ccc(C)c([N+](=O)[O-])c2)cc1`?
CRFR2-BP ag: -2.1; TRPML3 ag: 69.4*; CRFBP-R2 block: 2.5; TRPN1 ag: -1.6; TRPN1 ag 2: -1.3; TRPML3 ag conf: 72.2*

What do the screens show for `COc1cc2oc3ccccc3c2cc1N(CC(=O)N1CCCCC1)S(=O)(=O)c1ccc(C)cc1`?
CRFR2-BP ag: 88.7*; TRPML3 ag: 178.7*; CRFBP-R2 block: -60.1; TRPN1 ag: 16.2; TRPN1 ag 2: 47.8*; TRPML3 ag conf: 146.6*

What do the screens show for `CCN(C1CCCCC1)S(=O)(=O)c1ccc(OC)c(C)c1`?
CRFR2-BP ag: -1.0; TRPML3 ag: 25.7*; CRFBP-R2 block: 12.5; TRPN1 ag: -0.8; TRPN1 ag 2: -2.5; TRPML3 ag conf: 86.7*

Results for O=S(=O)(c1ccccc1)C1(S(=O)(=O)c2ccccc2)CCCC1 ?
CRFR2-BP ag: 0.2; TRPML3 ag: 18.0*; CRFBP-R2 block: 2.6; TRPN1 ag: 1.7; TRPN1 ag 2: 0.7; TRPML3 ag conf: 28.9*

Results for O=C(CCNS(=O)(=O)c1ccc(Br)cc1)NC1CCCCC1 ?
CRFR2-BP ag: 0.6; TRPML3 ag: -0.7; CRFBP-R2 block: -7.4; TRPN1 ag: -0.2

How did COc1ccc(OC)c(N(CC(=O)N2CCCCC2)S(=O)(=O)c2ccc(OC)c(OC)c2)c1 do in these assays?
CRFR2-BP ag: 2.6; TRPML3 ag: 87.8*; CRFBP-R2 block: -21.3; TRPN1 ag: -0.4; TRPN1 ag 2: 2.4; TRPML3 ag conf: 104.7*

What do the screens show for `CC(C)n1cc(C(=O)c2ccccc2O)cc(C#N)c1=O`?
CRFR2-BP ag: -1.4; TRPML3 ag: 2.0; CRFBP-R2 block: -5.3; TRPN1 ag: -0.3

What do the screens show for `O=C(CN(Cc1cccs1)C(=O)CSc1nnc(COc2ccccc2)o1)NC1CCCC1`?
CRFR2-BP ag: -2.3; TRPML3 ag: -0.8; CRFBP-R2 block: 11.6; TRPN1 ag: -0.2

Results for COc1ccc(/C=C/C(=O)NC(=S)N2CCOCC2)cc1 ?
CRFR2-BP ag: -0.4; CRFBP-R2 block: 7.6

What do the screens show for `O=C(Nc1cccc(O)c1)C1CCCN1C(=O)OCc1ccccc1` (stereo not given)?
CRFR2-BP ag: -1.8; TRPML3 ag: 0.3; CRFBP-R2 block: 5.0; TRPN1 ag: 0.0

Results for COC(=O)c1ccc(/C=C(\C#N)c2nc3ccccc3s2)cc1 ?
CRFR2-BP ag: 2.7; TRPML3 ag: 14.3*; CRFBP-R2 block: 4.9; TRPN1 ag: 14.1; TRPN1 ag 2: 0.5; TRPML3 ag conf: 0.7

How did CC(C)N(C(=O)c1ccc2nc(-c3ccccc3)c(-c3ccccc3)nc2c1)C(C)C do in these assays?
CRFR2-BP ag: -0.2; TRPML3 ag: 83.8*; CRFBP-R2 block: -34.8; TRPN1 ag: -1.0; TRPN1 ag 2: -1.4; TRPML3 ag conf: 104.1*

Results for O=C(NN1CCN(Cc2ccccc2)CC1)c1ccc(N2CCOCC2)c([N+](=O)[O-])c1 ?
CRFR2-BP ag: -0.7; TRPML3 ag: 0.8; CRFBP-R2 block: 5.3; TRPN1 ag: 0.8

Results for O=c1cc(NCCO)c2ccccc2o1 ?
CRFR2-BP ag: -0.1; TRPML3 ag: 1.4; CRFBP-R2 block: 1.6; TRPN1 ag: -0.6

Results for O=C(CN1CCN(S(=O)(=O)c2ccc(F)cc2)CC1)Nc1ccc(Cl)c(C(F)(F)F)c1 ?
CRFR2-BP ag: 6.3; TRPML3 ag: 15.1*; CRFBP-R2 block: -24.2; TRPN1 ag: 1.4; TRPN1 ag 2: 4.4; TRPML3 ag conf: 42.7*

What do the screens show for `COc1ccc(Cl)cc1NC(=S)NN1CCOCC1`?
CRFR2-BP ag: -0.2; TRPML3 ag: 0.9; CRFBP-R2 block: -0.1; TRPN1 ag: -0.1

What do the screens show for `Cc1cccc(-c2noc(CN(C(C)C)S(=O)(=O)c3ccc(F)cc3)n2)c1`?
CRFR2-BP ag: 2.6; TRPML3 ag: 74.7*; CRFBP-R2 block: -4.7; TRPN1 ag: 1.6; TRPN1 ag 2: -0.1; TRPML3 ag conf: 55.9*
